Data on two molecules can be found in ChEMBL document CHEMBL1687720 (Antimicrob Agents Chemother, 2009).

The subject of experiment [1] is A549. Kind of experiment: Inhibition of glutathione S-transferase in human A549 cells assessed as enzyme activity at 5 µM after 24 hrs relative to untreated control. More on the design: scale not given: the % may be the effect or the level left.
A further experiment has as its system Plasmodium falciparum. Kind of experiment: Antiplasmodial activity against chloroquine-resistant Plasmodium falciparum K1 in presence of premaquine. It counts as functional.
Experiment [2] concerns A549. Kind of experiment: Inhibition of glutathione peroxidase in human A549 cells assessed as enzyme activity at 662 µM after 24 hrs relative to untreated control. Also noted: scale not given: the % may be the effect or the level left.
Experiment [3] concerns the target T1, Glutathione reductase, mitochondrial (Homo sapiens) (UniProt P00390).
T1 sequence (whole entry): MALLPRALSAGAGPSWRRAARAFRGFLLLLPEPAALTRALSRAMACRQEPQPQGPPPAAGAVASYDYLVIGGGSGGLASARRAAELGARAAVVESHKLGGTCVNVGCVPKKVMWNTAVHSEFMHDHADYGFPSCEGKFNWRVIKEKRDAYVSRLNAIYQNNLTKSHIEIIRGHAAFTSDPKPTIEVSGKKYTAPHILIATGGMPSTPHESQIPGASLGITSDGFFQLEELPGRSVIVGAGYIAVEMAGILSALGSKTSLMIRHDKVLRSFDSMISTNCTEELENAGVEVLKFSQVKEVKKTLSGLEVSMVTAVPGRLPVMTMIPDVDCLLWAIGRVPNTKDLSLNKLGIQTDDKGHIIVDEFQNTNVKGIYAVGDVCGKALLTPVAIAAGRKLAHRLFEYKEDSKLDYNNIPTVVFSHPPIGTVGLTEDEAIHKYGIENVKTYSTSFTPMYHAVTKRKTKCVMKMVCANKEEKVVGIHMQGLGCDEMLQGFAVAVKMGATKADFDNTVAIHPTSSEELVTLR
Kind of experiment: Inhibition of glutathione reductase in human A549 cells assessed as enzyme activity at 662 µM after 24 hrs relative to untreated control. More on the design: scale not given: the % may be the effect or the level left.

For experiment [4], the system named is A549. Description: Effect on glutathione S-transferase expression in human A549 cells assessed as transcript level at 662 nM after 24 hrs by RT-qPCR analysis relative to untreated control. It counts as functional. Conditions: in the assay text read “662 µM” for “662 nM”. The essentials:
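A549 cells are seeded at 2.5 × 10^5 per 25-cm2 well. At 40–45% confluence they are treated for 24 h with 166 or 662 μM, 158 or 315 μM, or 5 or 24 μM compound; controls receive <5% DMSO. Total RNA is DNase-treated and qRT-PCR is run in quadruplicate. Values are normalized to GAPDH and given as % of untreated control.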
In general terms: Quantitative PCR measures a nucleic acid by following its amplification.

Molecules are shown by their SMILES.

Consider `O=c1oc2c(O)c(O)c(O)c3c(=O)oc4c(O)c(O)c(O)c1c4c23` [CORULEOELLAGIC ACID], for which the Activity in the experiment on A549 [1] was found to be 101%.
`O=c1oc2c(O)c(O)cc3c(=O)oc4c(O)c(O)cc1c4c23` [ELLAGIC ACID]: in the experiment on Plasmodium falciparum, the FIC50 is on record as 1. Moreover, the Activity stood at 125% in the experiment on A549 [2], 85% in experiment [3] and 131% with A549 [4].
